pEC50: −log10 of the molar value.
Legend:
[1] = tested on: P3HR-1; assay: Cytotoxic concentration for inhibition of human lymphoblastoid P3HR-1 cell growth; type: functional
Method in brief: (§1)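 P3HR-1 cells seeded at 2 × 10⁵ cells/mL and grown 7 days with compound at a range of concentrations. Cells counted on a particle counter. CC50 calculated as 50% inhibition of cell growth.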

[2] = tested on: Nucleic Acid; assay: Effective concentration for the inhibition of Epstein-Barr virus EBV-DNA synthesis in human lymphoblastoid P3HR-1 cells; type: functional, cell-based; settings: human gammaherpesvirus 4, P3HR-1
Method in brief: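 P3HR-1 (EBV producer) cells in RPMI-1640 with 10% heat-inactivated FCS at 36.5 °C, seeded at 10⁶ cells/mL. TPA 20 ng/mL added to induce virus production. Compound given at a range of concentrations for 7 days. DNA extracted and 10 μg used for slot blot hybridization with a digoxigenin-labeled EBV BamHI-W probe, chemiluminescence and densitometry. EC50 obtained by regression against untreated cells.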

[3] = Selectivity index as the ratio of CC50 value to that of EC50 value.; type: functional
Method in brief: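 Selectivity index is CC50 (μM)/EC50 (μM). CC50 is for P3HR-1 growth over 7 days, read by cell count. EC50 is for EBV DNA synthesis in TPA-induced P3HR-1 cells over 7 days, read by slot blot.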

[4] = Partition coefficient (logP); type: physicochemical; settings: octanol/water
Method in brief: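 Compound dissolved in 0.3 mL 1-octanol and shaken with 0.3 mL water by vortexing for 10 min. Phases separated by centrifugation. Each phase analysed by RP-18 HPLC with UV detection at 250 nm. P taken from the ratio of aqueous and organic peak areas.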

[5] = Selectivity as the ratio of CC50 value to that of EC50 value.; type: functional
Method in brief: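 Ratio CC50/EC50, both in P3HR-1 cells over 7 days at varied concentrations. EC50: cells seeded at 10⁶ cells/mL, induced with TPA 20 ng/mL; EBV DNA in 10 μg total DNA by slot blot with digoxigenin-labeled BamHI-W probe, chemiluminescence and densitometry; regression against untreated cells. CC50: growth from 2 × 10⁵ cells/mL, cells counted with a particle counter.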

[6] = tested on: P3HR-1; assay: Cytotoxic concentration for the inhibition of P3HR-1 cell growth; type: functional; settings: Homo sapiens; method in brief: as §1

Row | SMILES | CC50 [1] | pEC50 [2] | SI [3] | logP [4] | Selectivity [5] | CC50 [6]
1 | O=c1[nH]c(=O)n([C@H]2C[C@H](O)[C@@H](COP3(=O)OCc4ccccc4O3)O2)cc1/C=C/Br (stereo partly specified) | 92 µM | 4.91 | 7.5 | 1.5 | – | –
2 | Cc1cccc2c1OP(=O)(OC[C@H]1O[C@@H](n3cc(/C=C/Br)c(=O)[nH]c3=O)C[C@@H]1OC(=O)[C@@H](N)CC(C)C)OC2 (stereo partly specified) | 45 µM | 4.64 | 2 | 0.4 | – | –
3 | Cc1cccc2c1OP(=O)(OC[C@H]1O[C@@H](n3cc(/C=C/Br)c(=O)[nH]c3=O)C[C@@H]1OC(=O)CC(C)C)OC2 (stereo partly specified) | 104 µM | < 3.77 | – | 2.4 | – | –
4 | CC(=O)CCC(=O)O[C@H]1C[C@H](n2cc(/C=C/Br)c(=O)[nH]c2=O)O[C@@H]1COP1(=O)OCc2cccc(C)c2O1 (stereo partly specified) | 152 µM | < 3.79 | – | 2.3 | – | –
5 | Cc1cccc2c1OP(=O)(OC[C@H]1O[C@@H](n3cc(/C=C/Br)c(=O)[nH]c3=O)C[C@@H]1OC(=O)[C@H](N)Cc1ccccc1)OC2 (stereo partly specified) | 66 µM | 4.33 | 1.4 | 0.5 | – | –
6 | CCC(C)[C@H](N)C(=O)O[C@H]1C[C@H](n2cc(/C=C/Br)c(=O)[nH]c2=O)O[C@@H]1COP1(=O)OCc2cccc(C)c2O1 (stereo partly specified) | 78 µM | < 3.87 | – | -0.02 | – | –
7 | Nc1nc2c(ncn2COCCO)c(=O)[nH]1 [ACYCLOVIR] | – | 5.17 | – | – | 58 | 392 µM
8 | Cc1cccc2c1OP(=O)(OC[C@H]1O[C@@H](n3cc(/C=C/Br)c(=O)[nH]c3=O)C[C@@H]1OC(=O)[C@H](N)C(C)C)OC2 (stereo partly specified) | 80 µM | < 3.86 | – | -0.1 | – | –
9 | Cc1cccc2c1OP(=O)(OC[C@H]1O[C@@H](n3cc(/C=C/Br)c(=O)[nH]c3=O)C[C@@H]1OC(=O)[C@H]1CCCN1)OC2 (stereo partly specified) | 38 µM | ≤ 3.86 | – | -0.4 | – | –
10 | CC(C)(C)c1cccc2c1OP(=O)(OC[C@H]1O[C@@H](n3cc(/C=C/Br)c(=O)[nH]c3=O)C[C@@H]1O)OC2 (stereo partly specified) | 80 µM | 4.49 | 2.5 | 2.9 | – | –
11 | COc1ccc2c(c1)COP(=O)(OC[C@H]1O[C@@H](n3cc(/C=C/Br)c(=O)[nH]c3=O)C[C@@H]1O)O2 (stereo partly specified) | 137 µM | 5.47 | 41 | 1.6 | – | –
12 | O=c1[nH]c(=O)n([C@H]2C[C@H](O)[C@@H](COP3(=O)OCc4cc(Cl)ccc4O3)O2)cc1/C=C/Br (stereo partly specified) | 80 µM | 4.59 | 3.1 | 1.8 | – | –
13 | CCC(C)[C@@H](N)C(=O)O[C@H]1C[C@H](n2cc(/C=C/Br)c(=O)[nH]c2=O)O[C@@H]1COP1(=O)OCc2cccc(C)c2O1 (stereo partly specified) | 37 µM | < 3.87 | – | -0.02 | – | –
14 | Cc1cccc2c1OP(=O)(OC[C@H]1O[C@@H](n3cc(/C=C/Br)c(=O)[nH]c3=O)C[C@@H]1OC(=O)[C@@H](N)Cc1ccccc1)OC2 (stereo partly specified) | 35 µM | ≤ 3.89 | – | 0.5 | – | –
15 | Cc1cccc2c1OP(=O)(OC[C@H]1O[C@@H](n3cc(/C=C/Br)c(=O)[nH]c3=O)C[C@@H]1OC(=O)[C@@H]1CCCN1)OC2 (stereo partly specified) | 36 µM | ≤ 3.86 | – | -0.4 | – | –
16 | Cc1cccc2c1OP(=O)(OC[C@H]1O[C@@H](n3cc(/C=C/Br)c(=O)[nH]c3=O)C[C@@H]1OC(=O)CN)OC2 (stereo partly specified) | 93 µM | 4.36 | 2.1 | -0.8 | – | –
17 | CCCCCCC(=O)O[C@H]1C[C@H](n2cc(/C=C/Br)c(=O)[nH]c2=O)O[C@@H]1COP1(=O)OCc2cccc(C)c2O1 (stereo partly specified) | – | < 3.79 | – | 2.6 | – | > 326 µM
18 | O=c1[nH]c(=O)n([C@H]2C[C@H](O)[C@@H](CO)O2)cc1/C=C/Br [BRIVUDINE] | – | < 3.52 | – | 0.33 | – | 225 µM
19 | Cc1cccc2c1OP(=O)(OC[C@H]1O[C@@H](n3cc(/C=C/Br)c(=O)[nH]c3=O)C[C@@H]1OC(=O)[C@@H](N)C(C)C)OC2 (stereo partly specified) | 47 µM | 4.09 | 0.6 | -0.1 | – | –
20 | CCCCCCCCCCC(=O)O[C@H]1C[C@H](n2cc(/C=C/Br)c(=O)[nH]c2=O)O[C@@H]1COP1(=O)OCc2cccc(C)c2O1 (stereo partly specified) | – | < 3.83 | – | 2.8 | – | > 299 µM
21 | Cc1cc(C)c2c(c1)COP(=O)(OC[C@H]1O[C@@H](n3cc(/C=C/Br)c(=O)[nH]c3=O)C[C@@H]1O)O2 (stereo partly specified) | 143 µM | 4.84 | 9.9 | 2.2 | – | –
22 | CC(=O)O[C@H]1C[C@H](n2cc(/C=C/Br)c(=O)[nH]c2=O)O[C@@H]1COP1(=O)OCc2cccc(C)c2O1 (stereo partly specified) | 109 µM | – | – | 2.2 | – | –
23 | Cc1cccc2c1OP(=O)(OC[C@H]1O[C@@H](n3cc(/C=C/Br)c(=O)[nH]c3=O)C[C@@H]1OC(=O)[C@H](N)CC(C)C)OC2 (stereo partly specified) | 65 µM | < 3.87 | – | 0.4 | – | –
24 | Cc1cccc2c1OP(=O)(OC[C@H]1O[C@@H](n3cc(/C=C/Br)c(=O)[nH]c3=O)C[C@@H]1O)OC2 (stereo partly specified) | 122 µM | 5.39 | 30 | 1.9 | – | –
